Results published in ChEMBL document CHEMBL3853347, “PUMA-dependent apoptosis in NSCLC cancer cells by a dimeric β-carboline” (Bioorg Med Chem Lett, 2016).
Activity calls are given as the source filed them. No cut-off for these calls is given here.

Key:
[1] = Cytotoxicity against human NCI-H2009 cells assessed as decrease in cell viability after 48 hrs by Alamar blue assay; type: functional, cell-based; settings: NCI-H2009, 48 h
[2] = Cytotoxicity against human NCI-H441 cells assessed as decrease in cell viability after 48 hrs by Alamar blue assay; type: functional, cell-based; settings: NCI-H441, 48 h
[3] = Cytotoxicity against human NCI-H1993 cells assessed as decrease in cell viability after 48 hrs by Alamar blue assay; type: functional, cell-based; settings: NCI-H1993, 48 h
[4] = Cytotoxicity against human NCI-H1299 cells assessed as decrease in cell viability after 48 hrs by Alamar blue assay; type: functional, cell-based; settings: NCI-H1299, 48 h
[5] = Cytotoxicity against human NCI-H1373 cells assessed as decrease in cell viability after 48 hrs by Alamar blue assay; type: functional, cell-based; settings: NCI-H1373, 48 h
[6] = Cytotoxicity against human IMR90 cells assessed as decrease in cell viability after 48 hrs by Alamar blue assay; type: toxicity, cell-based, IMR-90
[7] = tested on: NCI-H1299; test: Induction of autophagy in human NCI-H1299 cells transfected with GFP-LC3 assessed as increase in LC3-2 level at 3 to 10 uM after 24 hr by DAPI staining based immunofluorescence assay; type: functional, cell-based
[8] = Cytotoxicity against human A549 cells assessed as decrease in cell viability after 48 hrs by Alamar blue assay; type: functional, cell-based; settings: A549, 48 h
[9] = Upregulation of PUMA expression in human NCI-H1299 cells assessed as after 24 hrs by Western blot analysis; type: functional, cell-based
Method in brief: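 PUMA protein measured by western blot in H1299 cells after 24 hrs with compound (3, 5, 10 or 20 μM) or DMSO.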

[10] = tested on: NCI-H1299; test: Induction of apoptosis in human NCI-H1299 cells assessed as increase in cleaved lamin A level at 3 to 10 uM after 24 hrs by Western blot analysis; type: functional, cell-based
Method in brief: (§1)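 H1299 cells treated 24 hrs with compound (3, 5, 10 or 20 μM) or DMSO. Lysates were probed by western blot for apoptotic markers: cleaved caspase 3, cleaved lamin A and cleaved PARP.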

[11] = tested on: NCI-H1299; test: Induction of autophagy in human NCI-H1299 cells assessed as increase in LC3-2 level after 24 hr by Western blot analysis; type: functional, cell-based
Method in brief: (§2)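 H1299 cells incubated 24 hrs with compound (3, 5, 10 or 20 μM) or DMSO. LC3 (LC3II band) and p62/SQSTM1 were detected by western blot.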

[12] = tested on: NCI-H1299; test: Induction of apoptosis in human NCI-H1299 cells assessed as apoptotic cells at 3 uM after 48 hrs by annexin V-phycoerythrin/7-AAD staining based flow cytometry (reference value: 4%); type: functional
[13] = tested on: NCI-H1299; test: Induction of apoptosis in human NCI-H1299 cells assessed as increase in cleaved PARP level at 3 to 10 uM after 24 hrs by Western blot analysis; type: functional, cell-based; method in brief: as §1
[14] = tested on: NCI-H1299; test: Induction of apoptosis in human NCI-H1299 cells assessed as increase in cleaved caspase 3 level after 24 hrs by Western blot analysis; type: functional, cell-based; method in brief: as §1
[15] = tested on: NCI-H1299; test: Induction of autophagy in human NCI-H1299 cells assessed as increase in p62/SQSTM1 level at 3 to 10 uM after 24 hr by Western blot analysis; type: functional, cell-based; method in brief: as §2
[16] = Drug localization in lysosomes of human NCI-H1299 cells at 10 uM after 1 hr by mitotracker green FM/lysotracker red DND-99 staining based confocal microscopy; type: ADME, cell-based, Lysosome; settings: nci-h1299, 1 h
Method in brief: (§3)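 Live H1299 cells exposed to compound for 1 hr, then co-stained with MitoTracker Green FM (mitochondria) and LysoTracker Red DND-99 (lysosomes). Localization was read by live confocal microscopy using the β-carboline's intrinsic fluorescence (Ex/Em 358/461 nm), compared against the organelle stains.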

[17] = tested on: NCI-H1299; test: Induction of apoptosis in human NCI-H1299 cells assessed as increase in cleaved caspase 3 level after 24 hrs by immunofluorescence based confocal microscopy; type: functional, cell-based
Method in brief: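 H1299 cells treated 24 hrs with compound (5 or 20 μM) or DMSO, then immunostained for active caspase 3 and imaged by confocal microscopy. Apoptotic fraction was calculated as cells expressing active caspase over total cells; n=3, s.d.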

[18] = tested on: NCI-H1299; test: Induction of apoptosis in human NCI-H1299 cells assessed as apoptotic cells at 15 uM after 48 hrs by annexin V-phycoerythrin/7-AAD staining based flow cytometry (reference value: 4%); type: functional
[19] = Drug localization in lysosomes of human NCI-H1299 cells at 20 uM after 1 hr by mitotracker green FM/lysotracker red DND-99 staining based confocal microscopy; type: ADME, cell-based, Lysosome; settings: nci-h1299, 1 h; method in brief: as §3
[20] = tested on: NCI-H1299; test: Induction of autophagy in human NCI-H1299 cells transfected with GFP-LC3 assessed as increase in LC3-2 level at 20 uM after 24 hr by DAPI staining based immunofluorescence assay; type: functional, cell-based
Method in brief: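 H1299 cells transiently transfected with GFP-LC3, then treated 24 hrs with compound (3–20 μM) or DMSO. GFP-LC3 puncta were imaged by confocal microscopy and counted per cell; n=30 cells, s.d.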

| Structure (SMILES) | IC50 [1] [nM] | IC50 [2] [nM] | IC50 [3] [µM] | IC50 [4] [nM] | IC50 [5] [µM] | IC50 at 48 h [6] [µM] | Activity [7] | IC50 [8] [nM] | Activity [9] | Activity [10] | Activity [11] | Activity [12] [%] | Activity [13] | Activity [14] | Activity [15] | Drug uptake [16] | Activity [17] | Activity [18] [%] | Drug uptake [19] | Activity [20] |
| --- | --- | --- | --- | --- | --- | --- | --- | --- | --- | --- | --- | --- | --- | --- | --- | --- | --- | --- | --- | --- |
| O[C@]12C=C(c3nccc4c3[nH]c3ccccc34)[C@@H]3CCN(CCCC/C=C\CC1)C[C@@]31C[C@@H]3/C=C\CCCCN3[C@H]12 [MANZAMINE A] | 1600 | 1100 | 3.9 | 1500 | 2.1 | 6.8 | Active | 2300 |  |  |  |  |  |  |  |  |  |  |  |  |
| CN(CCNCc1nccc2c1[nH]c1ccccc12)CCNCc1nccc2c1[nH]c1ccccc12 | 1400 | 700 | 1.2 | 1600 | 3.3 | 5.6 | Active | 2900 | Dose-dependent effect | Active | Dose-dependent effect | 97 | Active | Dose-dependent effect | Active | Active | Dose-dependent effect |  |  |  |
| CN(CCN)CCNCc1nccc2c1[nH]c1ccccc12 | 8900 | 4300 | 9.3 | 15100 | 13.2 | 12.9 |  | 20500 |  |  |  |  |  |  |  |  |  | 11 | Active | Active |
